Test results published in ChEMBL document CHEMBL1681680, “Synthesis of chroman aldehydes that inhibit HIV” (Bioorg Med Chem Lett, 2011).

Assays:
[1] = system: Human immunodeficiency virus 1; experiment: Antiviral activity against HIV1 NL4-3 infected in human HeLa37 cells assessed as inhibition of viral infectivity after 40 hrs by single round infectivity assay; type: functional, organism-based; settings: Human immunodeficiency virus 1, NL4-3, HeLa37, 40 h
In short: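 HIV-1 NL4-3 and compound mixed, then added to HeLa37 cells (5×10^4 cells/well) at MOI ~0.005. Infection maintained 40 h. Cells fixed in 75% acetone/25% water and immunostained with human anti-HIV antisera. HIV antigen-positive cells counted and normalized to controls at the same DMSO level (DMSO ≤0.5%). IC50 and IC90 taken from dose-response curves. Triplicates, three independent experiments.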

[2] = Cytotoxicity against human HeLa37 cells assessed as cell viability by ATPLite assay; type: functional; settings: for CC50: Homo sapiens, HeLa37, read-out: LC50 (the source's name)
In short: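 HeLa37 cells plated and dosed as in the infectivity assay, compounds up to 100 μg/mL, DMSO ≤0.5%. A separate DMSO dose-response (0.05–0.5%) was run, and its effect on viability was subtracted. LC50 and LC90 taken from dose-response. Triplicates, three independent experiments.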

Compound | IC50 [1] | IC90 [1] | CC50 [2] | LC90 [2]
CC1(C)CCc2c(O)c(C(=O)CC(=O)c3ccccc3)c(O)c(C=O)c2O1 | 40.7 µM | 86.6 µM | 84.2 µM | 
CC(=O)c1c(O)c(C=O)c2c(c1O)C=CC(C)(C)O2 | 34.6 µM | 98.2 µM | > 100 µM | 
CC(=O)c1c(O)c2c(c(C(C)=O)c1O)OC(C)(C)CC2 | > 100 µM | > 100 µM | > 100 µM | 
COc1c(C=O)c(OC)c(C(C)=O)c2c1CCC(C)(C)O2 | 55.3 µM | > 100 µM | > 100 µM | 
CC(=O)c1c(O)c(C=O)c(O)c2c1OC(C)(C)CC2 | 39.8 µM | 85.6 µM | > 100 µM | 
CC1(C)CCc2c(O)c(C=O)c(O)c(C=O)c2O1 | 77.3 µM | > 100 µM | > 100 µM | 
CC(=O)c1c(O)c(C=O)c2c(c1O)CCC(C)(C)O2 | 30.2 µM | 85 µM | 145 µM | 258 µM
